Bioassay records: PubChem BioAssay, Sanford-Burnham Center for Chemical Genomics
A selection: hits, their analogues and other compounds. The true share with any hit is near 1.5%.
CCR6 antag: antagonists of human CCR6 receptor. P51684. CHO-K1 CCR6 PathHunter beta-arrestin, luminescence, CCL20-stimulated. inhibition, % at 20 µM. 340,000 tested, 0.49% active. AID 493098;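 active = compounds whose inhibition of the agonist-driven luminescence signal at 20 µM reaches about 50%, limit read from the data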;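 also: cells stimulated with CCL20 at 14 nM final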
Target sequence (P51684 whole entry, looked up): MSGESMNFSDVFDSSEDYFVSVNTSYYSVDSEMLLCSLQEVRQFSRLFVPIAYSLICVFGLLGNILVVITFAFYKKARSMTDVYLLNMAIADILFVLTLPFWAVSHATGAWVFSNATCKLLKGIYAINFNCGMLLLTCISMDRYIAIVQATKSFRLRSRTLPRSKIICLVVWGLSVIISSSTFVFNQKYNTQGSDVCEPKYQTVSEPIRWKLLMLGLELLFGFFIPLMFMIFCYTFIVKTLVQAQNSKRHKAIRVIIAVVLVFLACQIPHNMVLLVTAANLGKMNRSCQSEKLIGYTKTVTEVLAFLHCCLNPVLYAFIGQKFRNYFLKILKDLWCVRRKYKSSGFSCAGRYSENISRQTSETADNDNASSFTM
CXCR6 inh: blocks human CXCR6 beta-arrestin recruitment; 360,000 tested, 0.36% active; O00574; CHO-K1 PathHunter CXCR6 beta-arrestin, luminescence; AID 602244; inhibition, % at 20 µM; in the data active = inhibition above about 34%, passing the limit was not always enough;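 also: antagonist mode with CXCL16 agonist at 10 nM final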
APJ ag: APJ receptor agonism. CHO-K1 APJ PathHunter beta-arrestin, luminescence; 0% DMSO wells, 100% apelin. 330,000 tested, 0.11% active. P35414. activation, % at 20 µM;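 active = activation more than six SD over the plate average, tested at 20 µM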
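Assay system: engineered CHO-K1 APJ arrestin reporter cells; Amount: 1000 CHO-K1 reporter cells seeded per well; Dosing: one dose, 20 µM compound, 1% DMSO; Times: compound stimulation 90 min at 25 °C, detection 60 min; Measured by: luminescent beta-gal fragment complementation, chemiluminescent substrate; Read-out: APJ–arrestin association signal; Controls: DMSO vs Apelin-13 10 nM.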
EBI2 antag: blocks human EBI2 receptor beta-arrestin signaling; inhibition, % at 5 µM; P32249; EBI2 beta-arrestin recruitment, luminescence, 7a,25-OHC stimulated; AID 651636; 360,000 tested, 0.81% active; in the data active = inhibition above about 38%;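 also: enzyme fragment complementation signal reports receptor beta-arrestin coupling in cells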
APJ antag: antagonists of human APJ apelin receptor; P35414; CHO-K1 APJ beta-arrestin complementation, luminescence; inhibition, % at 20 µM; 330,000 tested, 0.32% active;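 active = inhibition above about 40% at 20 µM, limit read from the data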;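 also: cells challenged with 10 nM apelin-13 agonist together with compound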
EBI2 conf: EBI2 (human) antagonism, single concentration confirmation | inhibition, % at 5 µM | AID 651997 | shares compounds with EBI2 antag | EBI2 beta-arrestin luminescence, 7a,25-OHC antagonism | 2,400 tested, 29% active;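 active = inhibition of at least 50%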
EBI2 ag: activates EBI2, counter-screen for EBI2 antagonists; shares compounds with EBI2 antag; EBI2-expressing cells, agonist mode, luminescence, 60 min; 0% vehicle, 100% 7α,25-dihydroxycholesterol control; 2,400 tested, under 10 active; activation, % at 5 µM;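 active = activation of at least 50%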
bGal cs: counter-screen for EBI2 antagonists: E. coli beta-galactosidase inhibition | shares compounds with EBI2 antag | purified beta-galactosidase, luminescent Galacton Star, 15 min | inhibition, % at 5 µM | 2,400 tested, 1% active;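 active = replicate-average signal at least 3 plate SD below neutral wells, shown as high inhibition, flagging enzyme-inhibiting false positives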;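 also: higher means stronger loss of beta-gal luminescence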
Numbers stand for hits; 0 = inactive; - = no result given.

SMILES	CCR6 antag	CXCR6 inh	APJ ag	EBI2 antag	APJ antag	EBI2 conf	EBI2 ag	bGal cs
NC(=O)C1=C[C@@H](c2ccc(Br)cc2)C[C@@H](OCCCCO)O1	0	0	0	0	0	-	-	-
CCOc1ccc(-c2noc(-c3csc([C@@H]4O[C@H](CO)[C@H](O)[C@H](O)[C@H]4O)n3)n2)cc1	-	0	-	0	-	-	-	-
O=C(NCCOc1ccccc1F)c1cc([N+](=O)[O-])ccc1N1CCOCC1	0	0	0	0	0	-	-	-
Cc1ccc(Nc2ccc(C(=O)NCCc3ccccc3)cn2)cc1	0	0	0	83.1	0	58.3	0	0
CN(C)C(CNC(=O)C1CCN(C(=O)/C=C/c2ccccc2)CC1)c1ccccc1 (stereo unspecified)	0	0	0	72	0	0	0	0
CCc1nc2ccc(C(=O)NCc3ccc(OC)cc3)cn2c1N(C)C(=O)Cc1ccccc1	-	0	-	0	-	-	-	-
CCOc1cc(/C=N/NC(=O)c2nnn(-c3nonc3N)c2C)ccc1OCc1cccc(F)c1	0	0	0	41.9	0	0	0	0
OC(COc1ccccc1)CN1CCN(C(c2ccccc2)c2ccccc2)CC1 (stereo unspecified)	0	0	0	59	0	0	0	0
CCOc1cc(/C=N/NC(=O)c2nnn(-c3nonc3N)c2C)ccc1OCc1ccc(C)cc1	-	0	-	54.0	-	51.0	0	0
O=C1CC2(CCN(C(=O)COc3ccccc3)CC2)Oc2ccccc21	0	0	0	45.6	0	0	0	0
CN(Cc1ccccc1)S(=O)(=O)c1ccc(Cl)c(C(=O)N2CCOCC2)c1	-	0	-	0	-	-	-	-
COC(=O)CCSc1cc(NCCOC(C)=O)c([N+](=O)[O-])c2nonc12	0	0	0	0	0	-	-	-
CCOC(=O)c1c(NC(=O)C2=C(C)NC(=S)NC2c2ccc(F)cc2)sc(C)c1C (stereo unspecified)	0	0	0	82.1	0	52.9	0	0
Cc1[nH]c2ccc(C(=O)N3CCN(Cc4ccccc4)CC3)cc2c1C	0	0	0	65	0	0	0	0
O=C(c1cc2cc(F)ccc2[nH]1)N1CCC(Cc2ccccc2)CC1	0	0	0	87.5	0	63.2	0	0
Cc1c(C(=O)N2CCN(C(=O)c3ccccc3)CC2)oc2ccc(F)cc12	0	0	0	51.1	0	0	0	0
C(=N\Nc1nc(-c2ccccc2)cs1)/c1ccncc1	0	0	0	0	0	-	-	-
O=C(NCc1ccccc1)c1ccc(CN2CCC(Cc3ccccc3)CC2)cc1	0	0	0	49.6	0	0	0	0
Cc1ccc(S(=O)(=O)N2C[C@H]3C(=O)C[C@@H](c4ccccc4)N(S(=O)(=O)c4ccc(C)cc4)[C@H]3C[C@H]2c2ccccc2Cl)cc1	-	0	-	0	-	-	-	-
CC1(C(=O)NCc2cccc3ccccc23)CCN1C(=O)C1(c2ccccc2)CCCC1 (stereo unspecified)	-	0	-	0	-	-	-	-
O=C(COc1ccc(Cl)cc1)c1ccc(O)cc1O	0	0	0	44	0	0	0	0
N#C/C(=C\c1c[nH]c2ccccc12)C(N)=O	0	0	0	0	0	-	-	-
COc1cc(CCC(=O)N2CCN(S(=O)(=O)c3ccc(C)c(C)c3)CC2)cc(OC)c1OC	0	0	0	0	0	-	-	-
COc1ccc(Nc2ccc(Nc3ccc(OC)cc3)nn2)cc1	0	0	0	69.4	0	0	0	0
CCOC(=O)C1=C[C@@H](c2ccccc2)N(S(=O)(=O)c2ccc(C)cc2)[C@H]1c1ccccc1Cl	-	0	-	0	-	-	-	-
SMILES	CCR6 antag	CXCR6 inh	APJ ag	EBI2 antag	APJ antag	EBI2 conf	EBI2 ag	bGal cs
C[C@@H]1CN([C@H](C)CO)C(=O)CCCn2nncc2CO[C@H]1CN(C)S(=O)(=O)c1cccc(C#N)c1	-	0	-	0	-	-	-	-
COc1ccc(C(c2nnnn2C2CCCC2)N2CCC(C)CC2)c(OC)c1 (stereo unspecified)	0	0	0	0	0	-	-	-
CCCNC(=O)C1(C)CCN(C(=O)/C=C/c2ccccc2)C1 (stereo unspecified)	-	0	-	0	-	-	-	-
CCC1CSC(Nc2ccc(C(=O)/C=C/c3ccc(Br)cc3)cc2)=N1 (stereo unspecified)	0	0	0	61	0	55	0	0
CCc1nc2ccc(C(=O)Nc3cc(-c4ccccc4)ccc3OC)cn2c1N(C)Cc1ccc(OC)cc1	-	0	-	45	-	0	0	0
O=C(O)c1cccc(NC(=O)c2ccc3c(c2)C(=O)N(Cc2ccco2)C3=O)c1	0	0	0	0	0	-	-	-
COc1ccc(NC(=S)N2CCC(c3ccc(C)cc3)C2)cc1 (stereo unspecified)	0	0	0	46.1	0	0	0	0
O=C(Nc1cccc(S(=O)(=O)N2CCCCCC2)c1)C1CCN(C(=O)c2ccc(Cl)cc2)CC1	0	0	0	52.1	0	0	0	0
CCCNC(=O)C1(C)CCCN(C(=O)c2ccc3snnc3c2)C1 (stereo unspecified)	-	0	-	0	-	-	-	-
Cc1[nH]c2ccc(C(=O)N3CCN(c4ccccn4)CC3)cc2c1C	0	0	0	41	0	0	0	0
Cc1cc(N/N=C/c2ccc(O)cc2)c2cccc(C)c2n1	0	0	0	0	0	-	-	-
COc1ccc2cc(C(c3nnnn3C3CCCC3)N3CCCCCC3)c3nnnn3c2c1 (stereo unspecified)	0	0	0	60	0	0	0	0
CC1(C(=O)NS(=O)(=O)C2CC2)CCCN(C(=O)c2cccnc2Oc2ccccc2)C1 (stereo unspecified)	-	0	-	0	-	-	-	-
COc1cc2nc(C3CCC3)nc(N3CCN(c4ccccc4OC)CC3)c2cc1OC	0	0	0	46.2	0	0	0	0
COc1ccc(NC(=O)C2(C)CCN2Cc2ccc(OC(F)(F)F)cc2)cc1OC (stereo unspecified)	-	0	-	0	-	-	-	-
CCOc1ccc(NC(=S)Nc2ccc(OC)cc2)cc1	0	0	0	75	0	63	0	0
CCCCNC(=O)C(NC(=O)c1ccc2c(c1)OCO2)C(=O)c1ccccc1 (stereo unspecified)	-	-	-	0	-	-	-	-
O=C(O)c1cccc(C(=O)O)c1Br	0	0	0	0	0	-	-	-
CCCCCCCCn1ccc(=N)cc1	0	0	0	0	0	-	-	-
COc1ccc(N2CCN(C(=O)c3cc(=O)c4cc(C)cc(C)c4o3)CC2)cc1	0	0	0	79.7	0	84.3	0	0
O=C(COc1ccc(Br)cc1)N1CCC(c2ccccc2)C1 (stereo unspecified)	0	0	0	87.2	0	84.2	0	0
